Measured values from different studies.
Protocols differ between the studies behind these lines.
Observed: cell growth or viability

| SMILES | cell line | method | tested at | time | measurement | result |
| --- | --- | --- | --- | --- | --- | --- |
| CC(C)[C@H](N)C(=O)N1CCC[C@H]1B(O)O | SKM-1 | ATP luminescence | – | 48 h | IC50 | 0.044 µM |
| N=C(CCl)NCCC[C@H](NC(=O)c1ccccc1)C(N)=O | U2OS | XTT | – | 72 h | EC50 | > 200 µM |
| CCCCCCCCCCCCNC(=O)NCCCC[C@H](NS(C)(=O)=O)C(=O)N[C@H](C)C(=O)N[C@@H](CCCNC(=N)N)C(N)=O | HeLa | MTT | – | 72 h | EC50 | 23.1 to 41.4 µM |
| NCCOc1cc(NC(=O)c2cc(OCc3ccc(F)cc3)cc(C(=O)Nc3cc(OCCN)c4ccccc4n3)n2)nc2ccccc12 | U2OS | ATP luminescence | – | 72 h | IC50 | 5.6 µM |
| C=CC(=O)N1CCC[C@@H](n2nc(-c3ccc(Oc4ccccc4)cc3)c3c(N)ncnc32)C1 | NB-4 | ATP luminescence | – | 72 h | GI50 | 7.5 µM |
| CC(C)C[C@H](NC(=O)[C@H](Cc1ccccc1)NC(=O)c1cnccn1)B(O)O | U2OS | ATP luminescence | – | – | IC50 | 0.011 µM |
| COc1ccc(-c2ccc(-c3ccc(C(=N)N)nc3)s2)cc1Cl | Hs-578T | SRB | – | – | GI50 | 1.85 µM |
| O=C1Nc2ccccc2C1=NNc1nnc2n1N=C(c1ccccc1)CS2 | Hs-578T | SRB | 10 µM | – | inhibition | 28% |
| COc1cc(-c2ccc(-c3ccc(C(=N)N)nc3)s2)cc(OC)c1OC | Hs-578T | SRB | – | – | GI50 | 2.59 µM |
| Cn1nnc2c(C(N)=O)ncn2c1=O | BGC-823 | – | – | – | EC50 | > 1000 µM |
| COc1ccc(-c2ccc(-c3ccc(C(=N)N)nc3)s2)cc1 | Hs-578T | SRB | – | – | GI50 | 1.82 µM |
| O=C(Nc1cc(OCCN2CCCC2)c2ccccc2n1)c1cc(OCc2ccc(F)cc2)cc(C(=O)Nc2cc(OCCN3CCCC3)c3ccccc3n2)n1 | U2OS | ATP luminescence | – | 72 h | IC50 | 5.8 µM |
